Sampled rows, rich in hits. Any-hit rate of the full collection: about 4.9%.
STAT1 activator – STAT1 signaling activation. activation (% of control), % at 5.5 µM. AID 932. NIH 3T3 STAT1-luciferase reporter, IFN-gamma, luminescence; 100% = IFN-gamma alone, no compound. hit rate 2.6% among 200,000;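 active = activation above the screen-wide mean activation plus 3 SD, cut at about 130% in these data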;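 also: raw ratio to IFN-gamma control signal so 100% means no change and 0% no light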
NF-kB expr up – raises NF-kB expression in human neuronal cells; hit rate 1.6% among 190,000; fold change at 12.5 µM; NF-kB reporter expression; stronger effect = higher value; in the data active = fold change above about 3.3
APP 5'UTR act – activates APP 5'UTR luciferase reporter. SH-SY5Y APP 5'UTR luciferase reporter, luminescence; zero percent = DMSO vehicle wells. activation, % at 2 µM. hit rate 1% among 190,000. AID 1276;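 active = activation above a set limit, based on mean plus 3 SD of controls, cut at about 140% in these data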
STAT1 inh – reduces IFN-gamma driven STAT1 reporter signal. hit rate 0.35% among 200,000. NIH 3T3 STAT1-luciferase reporter, luminescence. inhibition, % at 5.5 µM;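 active = inhibition above a set limit, the mean inhibition across all tested compounds plus 3 SD, cut at about 34% in these data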;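 also: 0% = IFN-gamma with DMSO and 100% = IFN-gamma with 300 µM nifuroxazide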
STAT3 act – activators of IL-6 induced STAT3 signaling | U3A cells, IL-6 STAT3-luciferase reporter, luminescence; 100% = signal with IL-6 EC80 alone | activation (% of control), % at 5.6 µM | hit rate 0.91% among 190,000 | AID 871;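 active = activation above the screen-wide mean of compound activation plus 3 SD, cut at about 130% in these data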;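 also: 0% = background luminescence of wells with medium and substrate only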
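Material: STAT1-lacking human U3A cells, STAT3 luciferase reporter | Benchmarks: IL-6-only wells as 100% reference | Probe or stimulus: IL-6 (33 ng/mL) | Timing: Compound 1 h, then IL-6 6 h at 37 °C | Detection: Luminescence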
STAT3 blocker – inhibitors of IL-6 induced STAT3 signaling; U3A cells, IL-6 STAT3-luciferase reporter, luminescence; host cell line lacks STAT1; inhibition, % at 5.5 µM; hit rate 0.89% among 190,000; AID 862;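 active = inhibition above the mean inhibition across all screened compounds plus 3 SD, cut at about 44% in these data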;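 also: 0% = DMSO only wells and 100% = 100 µM nifuroxazide control wells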
Starred values were filed as active, the others as inactive; . = not tested or not shown.

SMILES	STAT1 activator	NF-kB expr up	APP 5'UTR act	STAT1 inh	STAT3 act	STAT3 blocker
N/C(=N\OC(=O)c1ccc(Br)o1)c1ccccn1	119	3.7*	149*	-24	96	9
Nc1nc(CSc2ccccc2)nc(N2CCCCC2)n1	142*	2.4	33	-48	111	-5
Cc1nnc(NC(=O)c2ccc3ccccc3n2)s1	138*	2.1	40	-45	136*	-34
Cc1ccc(NC(=O)c2cc3ccccc3o2)cc1S(=O)(=O)N(C)C	143*	5.2*	49	-47	93	8
Cc1cc(C(=O)COC(=O)c2ccc[nH]c2=O)c(C)n1C	110	0.59	1	-11	103	-1
c1ccc2c(-c3csc(-c4ccncc4)n3)c[nH]c2c1	147*	2.2	31	-54	144*	-49
COc1ccc(C(=O)Nc2cc3c(cc2Cl)OCCCO3)cc1	137*	4.3*	134	-41	98	1
O=c1oc(-c2cc3ccccc3o2)nc2sc3c(c12)CCCC3	112	1.2	226*	-14	99	2
Cc1nn(C)cc1/C=C/C(=O)c1ccccc1	111	11*	161*	-12	115	-11
COC(=O)c1ccc(COC(=O)c2ccccn2)cc1	133*	1.4	-3	-36	103	0
CCOC(=O)c1cnc2c(-c3ccccc3)c(C)nn2c1N	113	1.4	-6	-15	91	11
O=C(Nc1ccc(Nc2ccccc2)cc1)c1ccco1	134*	4.2*	94	-37	98	1
CCN1C(=O)C(Cc2nc3ccccc3c(=O)n2-c2ccccc2)c2ccccc21 (configuration not stated)	93	0.85	-1	7	100	0
CCOC(=O)N1CCN(Cc2ccc(O)c3ncccc23)CC1	98	4.8*	-11	1	94	11
O=S(=O)(c1ccc(S(=O)(=O)N(Cc2cccs2)CC2CCCO2)cc1)N1CCCCC1 (configuration not stated)	129*	1.4	21	-32	95	10
Clc1ccc(-c2cn3c(n2)CCC3)cc1	121	3.5*	115	-23	78	31
CCN=C1NN=C(c2c[nH]c3ccccc23)CS1	125	.	162*	-30	85	22
Cc1nc(CNC(=O)CC2C(=O)NCCN2Cc2cccc(Oc3ccccc3)c2)cs1 (configuration not stated)	101	0.85	-19	-3	105	0
C/C(=N\N1C(=O)c2ccccc2NC1c1ccccc1)c1ccccc1O (configuration not stated)	140*	1.5	105	-46	76	32
CCOC(=O)CS(=O)(=O)c1ccccc1	104	1.1	11	-5	105	-3
O=c1[nH]c2ccccc2nc1/C=C/c1ccc(O)cc1	138*	1	81	-44	79	26
O=C(Nc1ccc(C#Cc2ccccc2)cc1)C1CC1	196*	3.9*	110	-107	143*	-46
CC1(C)Cc2c(sc(NC(=O)c3ccc(Br)o3)c2C#N)CO1	133*	3	88	-35	106	-3
O=C(O)CC(NC(=O)C1c2ccccc2Oc2ccccc21)c1ccc(Cl)cc1 (configuration not stated)	91	0.94	-12	10	105	-11
COc1ccc(-c2c3c(=O)n(C)c(=O)n(C)c3cn2C2CCCCC2)cc1	97	0.93	-8	3	110	-9
SMILES	STAT1 activator	NF-kB expr up	APP 5'UTR act	STAT1 inh	STAT3 act	STAT3 blocker
Cc1ccc(S(=O)(=O)NC(C)(C)CSc2nnc(Nc3ccccc3)s2)cc1	98	0.92	-2	2	95	10
O=C(Nc1ccc(N2CCCC2=O)cc1)c1cccc(F)c1	138*	5.4*	57	-41	74	33
O=C1CCC(CCC(=O)N2CCCC(C(=O)c3cccc(C(F)(F)F)c3)C2)=NN1 (configuration not stated)	105	1.4	16	-6	97	14
COc1ccc(OCC(=O)Nc2ccc(NC(=O)c3cccs3)c(OC)c2)cc1	99	1.2	8	0	90	15
O=C(O)Cc1csc(-c2cccc(F)c2)n1	104	1	9	-5	99	3
CC1CCCCN1C(=O)COc1ccccc1F (configuration not stated)	100	1.1	-11	-1	95	8
COC(=O)CSc1nc(-c2cccs2)ccc1C#N	133*	7.3*	152*	-37	108	-4
CC(C)Sc1nc(N)nc(-c2cccs2)c1C#N	134*	2.8	.	-37	100	5
CC(OC(=O)c1ccc([N+](=O)[O-])s1)C(=O)Nc1ncc(Cl)cc1Cl (configuration not stated)	99	1	7	1	111	-12
Cc1nn(Cc2ccccc2)c(Cl)c1C(=O)NCCc1ccccc1	149*	4.3*	91	-54	113	-9
CN(C)c1ccc(C(=S)NC2CCCCC2)cc1	132*	3.4*	83	-36	114	-11
Cc1[nH]ccc(=O)c1Oc1ncc(C(F)(F)F)cc1Cl	98	1	4	0	98	6
Cc1ccc(-c2nc3ccc(Cl)cc3n2OC(C)C(=O)O)cc1 (configuration not stated)	141*	1.7	116	-46	102	4
COc1ccc(-c2noc(-c3ccccc3-c3ccccc3)n2)cc1	101	0.88	7	-1	84	23
Brc1ccc(/C=N/Nc2ccccn2)cc1	138*	3	58	-38	85	22
COc1ccccc1OCC(=O)N/N=C1/C=C(C)CC1	101	1.4	-7	-2	100	3
O=C(N/N=C/c1ccc(OCc2ccccc2)cc1)c1cccs1	140*	1.7	4	-45	110	-9
CCCCN(C)C(=S)Nc1ccc2nc3n(c(=O)c2c1)CCCCC3	84	1.2	8	16	75	35
Cc1ccc(NC(=O)CSc2nnc(-c3ccncc3)o2)cc1C	98	1.4	26	0	93	13
CN(C)S(=O)(=O)c1ccc(NC(=O)C2CC3C=CC2C3)cc1 (configuration not stated)	98	1.2	13	3	97	-2
O=C(c1ccc(Cl)c(S(=O)(=O)N2CCCCCC2)c1)N1CCN(c2ccccc2O)CC1	99	0.59	-6	1	82	22
Cc1occc1C(=O)Nc1ccc(OCc2ccccc2)cc1	129*	3.3	119	-32	93	10
Cn1nc(-c2ccccc2)c2cc(C(=O)O)sc21	102	0.94	-17	-2	100	8
N#Cc1c(N)nc2c(c1-c1ccc(F)cc1)c(=O)nc1sccn12	92	1.1	33	10	99	6

Screening results as filed in PubChem.
